Experimental data published in ChEMBL document CHEMBL1139611, “Structure-activity relationships of novel endomorphin-2 analogues with N-O turns induced by alpha-aminoxy acids” (Bioorg Med Chem Lett, 2005).

Legend:
Mu-type opioid receptor [1] = target: T1, Mu-type opioid receptor (Rattus norvegicus, UniProt P33535); experiment: Inhibition of [3H]DAMGO binding to Opioid receptor mu 1 of rat brain membrane
In short: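 Rat brain synaptosomal P2 membranes from Wistar rats in 50 mM Tris-HCl, pH 7.4. […] Nonspecific binding was defined with naloxone. Ki was derived by Cheng-Prusoff. Values are means of at least three experiments.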

[2] = target: Delta-type opioid receptor (Rattus norvegicus, UniProt P33533); experiment: Inhibition of [3H]DPDPE binding to Opioid receptor delta 1 of rat brain membrane
Chain of Delta-type opioid receptor (P33533 whole entry): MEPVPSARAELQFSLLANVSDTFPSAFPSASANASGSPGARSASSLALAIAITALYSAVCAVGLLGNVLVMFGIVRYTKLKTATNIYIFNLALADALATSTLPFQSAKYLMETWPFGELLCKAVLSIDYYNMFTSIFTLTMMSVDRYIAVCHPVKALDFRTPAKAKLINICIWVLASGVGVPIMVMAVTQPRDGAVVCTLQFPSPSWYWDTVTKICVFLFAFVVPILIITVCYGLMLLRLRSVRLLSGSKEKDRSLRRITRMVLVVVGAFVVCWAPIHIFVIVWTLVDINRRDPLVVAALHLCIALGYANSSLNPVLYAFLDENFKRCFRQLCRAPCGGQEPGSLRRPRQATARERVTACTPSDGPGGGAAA
In short: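 Competition binding on Wistar rat brain synaptosomal P2 membranes in 50 mM Tris–HCl, pH 7.4. […] Delta sites were labelled with [3H]DPDPE (1 nM, Kd 2.75 nM) for 3 h at 25 °C. Nonspecific binding was taken with naloxone. Ki was derived by Cheng–Prusoff; values are means of ≥3 experiments.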

[3] = target: Opioid receptors; mu & delta (Rattus norvegicus) (UniProt P33533+P33535); experiment: Selectivity ratio of Opioid receptor delta 1 to Opioid receptor mu 1; assay type: protein assay
Chain of Opioid receptors; mu & delta (Rattus norvegicus) (P33533 whole entry, looked up): as the sequence (P33533 whole entry) above
Chain of Opioid receptors; mu & delta (Rattus norvegicus) (P33535 whole entry, looked up): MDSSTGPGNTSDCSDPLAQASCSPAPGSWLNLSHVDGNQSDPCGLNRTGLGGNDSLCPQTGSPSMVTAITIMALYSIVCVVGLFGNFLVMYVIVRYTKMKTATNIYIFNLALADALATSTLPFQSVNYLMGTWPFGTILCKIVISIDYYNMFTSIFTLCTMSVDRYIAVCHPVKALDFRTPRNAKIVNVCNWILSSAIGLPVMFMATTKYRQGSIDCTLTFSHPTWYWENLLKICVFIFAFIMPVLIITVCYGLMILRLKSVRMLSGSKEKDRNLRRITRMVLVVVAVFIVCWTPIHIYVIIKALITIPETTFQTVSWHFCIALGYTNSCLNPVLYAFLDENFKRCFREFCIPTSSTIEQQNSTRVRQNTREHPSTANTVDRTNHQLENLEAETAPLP

[4] = target: Mu-type opioid receptor (Rattus norvegicus) (UniProt P33535); experiment: Percent inhibition of [3H]-DAMGO binding to Opioid receptor mu 1 of rat brain membrane at 10 uM; design: scale not given: the % may be the effect or the level left
Chain of Mu-type opioid receptor (Rattus norvegicus) (P33535 whole entry): as the sequence (P33535 whole entry, looked up) above

[5] = target: Delta-type opioid receptor (Rattus norvegicus) (UniProt P33533); experiment: Percent decrease of maximum binding towards Opioid receptor delta 1 in rat brain membrane using [3H]DPDPE at 10 uM concentration; assay type: cell membranes; design: scale not given: the % may be the effect or the level left
Chain of Delta-type opioid receptor (Rattus norvegicus) (P33533 whole entry): as the sequence (P33533 whole entry) above

Mu-type opioid receptor [6] = target: T1, Mu-type opioid receptor; experiment: Inhibition of [3H]DAMGO binding to Opioid receptor mu 1 of rat brain membrane; na= No activity.
[7] = target: Delta-type opioid receptor (Rattus norvegicus) (UniProt P33533); experiment: Percent inhibition of [3H]DPDPE binding to Opioid receptor delta 1 of rat brain membrane at 10 uM; design: scale not given: the % may be the effect or the level left

T1 sequence (P33535 whole entry): as the sequence (P33535 whole entry, looked up) above

| Activity [4] [%] | Activity [5] [%] | Ki (Mu-type opioid receptor [6]) | Compound | Ki (Mu-type opioid receptor [1]) [µM] | Ki [2] [µM] | Selectivity [3] | Activity [7] [%] |
| --- | --- | --- | --- | --- | --- | --- | --- |
|  |  |  | NC(=O)[C@H](Cc1ccccc1)NC(=O)[C@H](Cc1ccccc1)O/N=C/[C@@H]1CCCN1C(=O)[C@@H](N)Cc1ccc(O)cc1 | 408 | 19.8 | 4.1 |  |
|  |  |  | NC(=O)[C@H](Cc1ccccc1)NC(=O)[C@@H](Cc1ccccc1)O/N=C/[C@@H]1CCCN1C(=O)[C@@H](N)Cc1ccc(O)cc1 | 4.04 | 37.1 | 9 |  |
| 22 | 18 |  | NC(=O)[C@H](Cc1ccccc1)NC(=O)[C@H](Cc1ccccc1)NC(=O)[C@@H](Cc1ccccc1)NO[C@@H](N)Cc1ccc(O)cc1 | > 10 | > 10 |  |  |
|  |  |  | NC(=O)[C@H](Cc1ccccc1)NC(=O)[C@H](Cc1ccccc1)NC(=O)[C@@H]1CCN(C(=O)[C@@H](N)Cc2ccc(O)cc2)C1 | 0.00823 | 8.36 | 1020 |  |
|  | 30 | Not Active | NC(=O)[C@H](Cc1ccccc1)NC(=O)[C@H](Cc1ccccc1)NC(=O)[C@H](Cc1ccccc1)NO[C@@H](N)Cc1ccc(O)cc1 |  | > 10 |  |  |
|  |  |  | NC(=O)[C@H](Cc1ccccc1)NC(=O)[C@@H](Cc1ccccc1)NO[C@@H]1CCCN1C(=O)[C@@H](N)Cc1ccc(O)cc1 | 0.6 | > 10 | > 17 | 30 |
|  |  |  | NC(=O)[C@H](Cc1ccccc1)NC(=O)[C@H](Cc1ccccc1)NO[C@@H]1CCCN1C(=O)[C@@H](N)Cc1ccc(O)cc1 | 0.434 | > 10 | > 23 | 15 |
